Consider seven molecules from ChEMBL document CHEMBL1150058, “Gigantetronenin and gigantrionenin: novel cytotoxic acetogenins from Goniothalamus giganteus” (J Nat Prod, 1992).

Structures are written as SMILES. Converted amounts (≈) assume the structure as drawn.

One data set relates to A549. The experiment in a line: Cytotoxicity against human A549 cells. The class given is functional. Particulars: for EC50: Homo sapiens, A549, read-out: ED50 (the source's name). The method in brief:
(§1)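 Cultured human tumour lines (A-549 lung carcinoma, MCF-7 breast carcinoma, HT-29 colon adenocarcinoma) were tested at the Purdue Cell Culture Laboratory by standard protocols, with adriamycin as positive control.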

For another data set, the system named is MCF7. The experiment in a line: Cytotoxicity against human MCF7 cells. The class given is functional. Particulars: read-out: ED50 (the source's name). The method in brief:
as §1

For a further data set, the system named is HT-29. The experiment in a line: Cytotoxicity against human HT-29 cells. The class given is functional. To be noted: read-out: ED50 (the source's name). The procedure, abridged:
as §1

The nature of data set [1]: Toxicity in brine shrimp. The class given is organism-based. To be noted: artemia, in vivo.

For `CCCCCCCCCCCC/C=C\CC[C@@H](OC(C)=O)[C@@H](CC[C@H](OC(C)=O)[C@@H]1CC[C@@H](CCCCCCCC2=CC(C)OC2=O)O1)OC(C)=O` (stereo not given in full), the figures for the EC50 in the data set on A549, in the data set with MCF7 and in the data set with HT-29 were 0.359 µg/mL (≈ 0.49 µM), 24.9 µg/mL (≈ 33.9 µM) and 0.0667 µg/mL (≈ 0.091 µM), respectively.
On the same counts, the results for `CCCCCCCCCCCC[C@@H](OC(C)=O)[C@H]1CC[C@H]([C@@H](CCCCCC[C@H](CCCCC[C@H](CC2=C[C@H](C)OC2=O)OC(C)=O)OC(C)=O)OC(C)=O)O1` are 0.17 µg/mL (≈ 0.214 µM), 90.4 µg/mL (≈ 114 µM) and 14.9 µg/mL (≈ 18.7 µM).
On the same counts, the results for `CCCCCCCCCCCC/C=C\CC[C@@H](OC(C)=O)[C@@H](CC[C@H](OC(C)=O)[C@@H]1CC[C@@H](CCCCCC(CC2=CC(C)OC2=O)OC(C)=O)O1)OC(C)=O` (stereo not given in full) are 0.96 µg/mL (≈ 1.21 µM), 5.97 µg/mL (≈ 7.55 µM) and 1.6 µg/mL (≈ 2.02 µM).
Turning to `CCCCCCCCCCCC[C@H](O)[C@@H]1CC[C@@H]([C@@H](O)CCCCCCC(O)CCCCC[C@@H](O)CC2=C[C@H](C)OC2=O)O1` (stereo not given in full) [ANNOMONTACIN], in data set [1], the LC50 – broadly, the concentration lethal to half of the exposed cells or organisms – is 12.5 µg/mL (≈ 20 µM).
As for `COc1cccc2c1C(=O)c1c(O)c3c(c(O)c1C2=O)C[C@@](O)(C(=O)CO)C[C@@H]3O[C@H]1C[C@H](N)[C@H](O)[C@H](C)O1` [DOXORUBICIN], the ED50 in the data set on A549 is 2.37 ×10⁻⁴ ug/ml. Moreover, the LC50 in data set [1] is 8 µg/mL (≈ 14.7 µM). In addition, the figures for the EC50 in the data set on MCF7 and with HT-29 were 0.0108 µg/mL (≈ 0.0199 µM) and 0.00483 µg/mL (≈ 0.00889 µM), respectively.
Turning to `CCCCCCCCCCCCCCC(O)C(O)CC[C@H](O)[C@H]1CC[C@H](CCCCC[C@@H](O)CC2=C[C@H](C)OC2=O)O1` (stereo not given in full) [GIGANTETRONENIN], in the data set with A549, the EC50 was determined as 0.00471 µg/mL (≈ 0.00789 µM). The LC50 in data set [1] is 9.4 µg/mL (≈ 15.7 µM).
As to `CCCCCCCCCCCC/C=C\CC[C@@H](O)[C@H](O)CC[C@H](O)[C@@H]1CC[C@@H](CCCCCCCC2=C[C@H](C)OC2=O)O1` [GIGANTRIONENIN], the EC50 came out at 0.00394 µg/mL (≈ 0.00649 µM) with A549, 8.06 µg/mL (≈ 13.3 µM) in the data set on MCF7 and 0.00292 µg/mL (≈ 0.00481 µM) with HT-29. The same molecule gave an LC50 in data set [1] of 13.9 µg/mL (≈ 22.9 µM).
